Laboratory results from ChEMBL document CHEMBL1795299, “Pyrrolo[2,3-c]azepine derivatives: a new class of potent protein tyrosine phosphatase 1B inhibitors” (Bioorg Med Chem Lett, 2011).
Activity calls are given as the source filed them. The rule behind the calls is not given here.

Tests used:
[1] = biological target: T1, Tyrosine-protein phosphatase non-receptor type 1 (Homo sapiens) (UniProt P18031); experiment: Inhibition of human recombinant PTP1B assessed as inhibition of para-nitrophenyl phosphate to para-nitrophenol conversion at 100 uM by spectrophotometry
T1 sequence (whole entry): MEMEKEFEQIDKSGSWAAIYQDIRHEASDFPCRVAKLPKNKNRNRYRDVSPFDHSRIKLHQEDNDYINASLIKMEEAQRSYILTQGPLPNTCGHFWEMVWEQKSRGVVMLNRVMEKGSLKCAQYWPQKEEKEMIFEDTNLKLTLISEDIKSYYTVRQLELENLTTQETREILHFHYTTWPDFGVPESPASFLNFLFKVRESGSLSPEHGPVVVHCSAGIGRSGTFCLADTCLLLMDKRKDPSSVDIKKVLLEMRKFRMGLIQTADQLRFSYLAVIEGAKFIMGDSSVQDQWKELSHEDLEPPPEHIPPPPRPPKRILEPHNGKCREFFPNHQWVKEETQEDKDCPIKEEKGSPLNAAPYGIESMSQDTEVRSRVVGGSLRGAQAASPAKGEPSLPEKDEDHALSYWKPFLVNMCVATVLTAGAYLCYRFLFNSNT
Summary of the method: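 GST-tagged human PTP1B, expressed in E. coli BL21 and purified on GST beads, hydrolyses pNPP to p-nitrophenol, read as absorbance at 405 nm. Compounds were dissolved in 100% DMSO, and the inhibitory rate was recorded. BPV(phen) served as the reference.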

[2] = biological target: T2, Tyrosine-protein phosphatase non-receptor type 1 (Homo sapiens, UniProt P18031); experiment: Inhibition of human recombinant PTP1B assessed as inhibition of para-nitrophenyl phosphate to para-nitrophenol conversion by spectrophotometry
T2 sequence (P18031 whole entry): T1 sequence (whole entry)
Summary of the method: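 Recombinant human GST-PTP1B, from E. coli BL21 pellets purified on a GST bead column, converts pNPP to p-nitrophenol, measured at 405 nm. Compounds were dissolved in 100% DMSO and tested over a dose series. IC50 came from a sigmoidal dose-response curve with variable slope. BPV(phen) served as the reference.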

SMILES | inhibition [1] | IC50 [2] [µM]
O=C1CCNC(=O)c2c1ccn2Cc1ccccc1 | inactive | –
O=C1NCC=Cc2ccn(Cc3ccccc3)c21 | inactive | –
O=C1NCCC(O)c2ccn(Cc3ccccc3)c21 (centres undefined) | inactive | –
O=C1CCNC(=O)c2c1ccn2-c1ccc(-c2ccccc2)cc1 | inactive | –
O=C1c2c(ccn2Cc2ccccc2)/C(=N/O)CCN1Cc1ccccc1 | inactive | –
CC(=O)c1ccc(-n2ccc3c2C(=O)NCCC3=O)cc1 | inactive | –
COc1ccc(-n2ccc3c2C(=O)NCCC3=O)cc1 | inactive | –
CCc1ccc(-n2ccc3c2C(=O)NCCC3=O)cc1 | inactive | –
O=C1NCCC(O)c2ccn(Cc3ccc(-c4ccccc4)cc3)c21 (centres undefined) | inactive | –
O=C1CCNC(=O)c2c1ccn2-c1ccccc1 | inactive | –
O=C1CCNC(=O)c2[nH]ccc21 | Active | –
O=C1CCNC(=O)c2c1ccn2-c1ccc(C(F)(F)F)cc1 | inactive | –
O=C1CCN(Cc2ccccc2)C(=O)c2c1ccn2Cc1ccccc1 | inactive | –

Second part, the molecule after the results:

inhibition [1] | IC50 [2] [µM] | SMILES
Active | 13.9 | COc1ccc(-c2ccc(Cn3c4c(c5ccccc53)C(=O)CCNC4=O)cc2)cc1
inactive | – | NC(=O)c1ccccc1-c1ccc(Cn2ccc3c2C(=O)NCCC3=O)cc1
Active | 16.4 | CCCCOc1ccc(-c2ccc(Cn3ccc4c3C(=O)NCCC4=O)cc2)cc1
Active | – | CCCOc1ccc(-c2ccc(Cn3ccc4c3C(=O)NCCC4=O)cc2)cc1
Active | 14.9 | COc1ccc(-c2ccc(Cn3ccc4c3C(=O)NCC/C4=N\Nc3ccccn3)cc2)cc1
inactive | – | O=C1CCNC(=O)c2c1ccn2Cc1ccc(-c2ccccc2)cc1
Active | – | O=C1CCNC(=O)c2c1ccn2Cc1ccc(-c2ccc(O)cc2)cc1
Active | – | COc1ccc(-c2ccc(Cn3ccc4c3C(=O)N(C)CCC4=O)cc2)cc1
inactive | – | N#Cc1ccccc1-c1ccc(Cn2ccc3c2C(=O)NCCC3=O)cc1
Active | – | COc1ccc(-c2ccc(Cn3ccc4c3C(=O)NCCC4=O)cc2)cc1
inactive | – | O=C1CCNC(=O)c2c1ccn2Cc1ccc(-c2cccc(O)c2)cc1
Active | – | Cc1ccc(-c2ccc(Cn3ccc4c3C(=O)NCCC4=O)cc2)cc1
inactive | – | Nc1cccc(-c2ccc(Cn3ccc4c3C(=O)NCCC4=O)cc2)c1
